Entries after “also recorded” stand apart in the source; their conditions may differ.
Key:
Format in all cases: cell-based, human
[1] = system: phospho-Akt (Ser473) in Caco-2 cells; assay: Western blot analysis of Akt; details: 25 μM, compared to control
Outline: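 Cells at 1.5 × 10^5/well were exposed 20 h after seeding to 25 μM of each test compound or the mixture for 10 days. Lysis was in RIPA with protease and phosphatase inhibitors. 25 μg protein was resolved by SDS-PAGE and blotted to nitrocellulose. Blots were probed overnight at 4 °C with anti-phospho-Akt Ser473 (1/2000) and anti-Akt1/2/3 (1/1000), then detected with 800 nm infrared-dye secondaries and quantified by relative fluorescence. Three independent experiments.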

[2] = system: catalase (CAT) activity in Caco-2 cells; assay: Antioxidant enzyme assay: catalase; details: 10 days, 1, 5, 10 and 25 μM, vs control
Outline: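 Cells at 1.5 × 10^5/well were exposed next day to 1–25 μM test compound or vehicle, renewed every 48 h. At day 10 they were sonicated in 50 mM phosphate pH 7 with 1 mM EDTA. Catalase was measured in the 105,000 × g (1 h, 4 °C) supernatant as H2O2 decomposition followed at 240 nm for 30 s. Specific activity is given as % of control.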

[3] = system: Caco-2 cell monolayer; assay: Phenol red diffusion; details: 1-25 μM, day 10, vs control
Outline: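 Monolayers were grown on collagen-coated Transwells (2.5 × 10^5 cells/well) for 4 days. Then 1, 5, 10 or 25 μM test compound or 0.1% DMSO was added to both compartments in 4% FBS medium, renewed every 2 days. At day 10, phenol red medium was placed apically and phenol red-free medium basolaterally. Apical-to-basolateral diffusion over 4 h was read at 560 nm and expressed as percent diffusion.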

[4] = system: Caco-2 cell monolayer; assay: Transepithelial electrical resistance; details: for TEER (J10), direction of effect: 1-25 μM, 10 days, vs control; for TEER (J10), concentration given for the effect: day 10
Outline: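 Caco-2 were grown on collagen-coated Transwells (2.5 × 10^5 cells/well) for 4 days. They were then exposed apically and basolaterally to 1, 5, 10 or 25 μM test compound or 0.1% DMSO, renewed every 2 days. Resistance was measured at days 0, 3, 7 and 10 and expressed in Ω cm2. Mean ± SEM of 3 independent experiments, each in triplicate.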

[5] = system: Caco-2 cells; assay: MTT cell viability assay; details: for concentration at which impact on viability appeared: appeared later (J7); for Cell viability (J10), concentration given for the effect: day 10, p < 0.05; for concentration at which toxicity was observed: 3 days-period of exposure
Outline: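 Caco-2 (passage 25–39) were seeded at 5 × 10^4/well. After 20 h they received 0.1–100 μM test compound, alone or as an equimolar mixture, in 4% FBS medium, renewed every 48 h, for 3, 7 and 10 days. MTT (0.5 mg/ml in RPMI) was added for 4 h at 37 °C and stopped with SDS/NaOH. Absorbance was read at 570/690 nm as % of DMSO control; EC50 was taken from the dose–response curve. Three experiments, each in quadruplicate.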

[6] = system: Caco-2 cells; assay: Intracellular ROS; details: 6 h exposure, p < 0.05; for H2O2 production, direction of effect: 25 or 100 μM, vs control
Outline: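 Cells were plated at 5 × 10^4/well and grown 48 h in 10% FBS medium, then washed with PBS. They were exposed for 6 h at 37 °C to 25 or 100 μM test compound in HBSS containing 5 μM H2-DCFDA; controls had 0.025% DMSO. After PBS washes, fluorescence was read at ex 485/em 530 nm.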

[7] = system: Caco-2 cells; assay: Lipid peroxidation measurement; details: 48 h exposure; for Lipid peroxidation, concentration given for the effect: p < 0.01; for TBARS level with respect to control: 25 μM
Outline: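 Cells were seeded at 1.25 × 10^5/well and exposed for 48 h to 25 or 100 μM test compound. Culture medium was mixed with HCl and TBA buffer, heated 10 min at 95 °C, ice-cooled and extracted with n-butanol. Absorbance was read at 532 nm. MDA equivalents were calculated from a TMOP calibration curve.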

[8] = system: Alkaline phosphatase activity in Caco-2 cells; assay: Alkaline phosphatase assay for cell differentiation; details: for ALP activity (J10), direction of effect: 1-25 μM, 10 days, vs control, p < 0.01; for ALP activity (J10), concentration given for the effect: day 10, p < 0.01
Outline: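 Caco-2 seeded at 1.125 × 10^5 cells/well and treated next day with 1, 5, 10 or 25 μM of test compound, or 0.1% DMSO vehicle, for 10 days in 4% FBS medium, renewed every 48 h. Cells were scraped into cold 50 mM Tris pH 7.5 and needle-homogenised. Lysate ALP hydrolysed pNPP over 30 min at pH 10.4, 37 °C; p-nitrophenol read at 405 nm, per mg protein, as % of control.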

[9] = system: Caco-2 cells; assay: Detection of apoptosis and necrosis by Hoechst 33342 and PI staining; details: 25 μM, 48 h; for Percent of necrosis in treated vs control cells: ratio of percentage of necrotic cells in treated versus untreated cells
Outline: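 Cells were seeded at 1.25 × 10^5/well. After 20 h they received 25 μM test compound, alone or as an equimolar mixture, for 48 h. They were stained with Hoechst 33342 (5 μg/ml) plus PI (1 μg/ml) for 30 min at 37 °C in the dark, then washed. Normal, apoptotic and necrotic cells were counted in four random fields per well. Three independent experiments, each in triplicate.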

[10] = system: superoxide dismutase (SOD) activity in Caco-2 cells; assay: Antioxidant enzyme assay: superoxide dismutase; details: 10 days, 1, 5, 10 and 25 μM, vs control
Outline: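 Supernatant at 105,000 × g from sonicated Caco-2 was used, after 10 days' exposure to 1–25 μM test compound or vehicle. Superoxide came from xanthine–xanthine oxidase, and inhibition of NBT reduction was followed kinetically at 560 nm for 5 min over several protein amounts. One unit inhibits formazan formation by 50%. Specific activity is given as % of control.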

[11] = system: glutathione peroxidase (GPx) activity in Caco-2 cells; assay: Antioxidant enzyme assay: glutathione peroxidase; details: 10 days, 1, 5, 10 and 25 μM, vs control
Outline: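 GPx activity was measured in Caco-2 exposed to 1–25 μM test compound or vehicle for 10 days. Cells were sonicated in 50 mM phosphate pH 7 with 1 mM EDTA and the 105,000 × g supernatant was used. The assay was coupled to glutathione reductase with H2O2 and NADPH, and NADPH loss was followed at 340 nm. Specific activity is given as % of control.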

[12] = system: Caco-2 cells; assay: Observation of morphologic changes; details: 25 μM, 72 h, phase contrast microscopy
Outline: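 Cells were seeded at 1.125 × 10^5/well and grown 20 h. They were then exposed to 25 μM test compound for 72 h and morphology was examined by phase-contrast microscopy.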

Compound | level of phospho-Akt (Ser473) [1] | CAT activity [2] | Apparent permeability (J10) (phenol red diffusion), direction of effect [3] | TEER (J10), direction of effect [4] | TEER (J10), concentration given for the effect [4] | concentration at which impact on viability appeared [5] | Cell viability (J10), concentration given for the effect [5] | H2O2 production, concentration given for the effect [6] | Lipid peroxidation, concentration given for the effect [7] | ALP activity (J10), direction of effect [8] | ALP activity (J10), concentration given for the effect [8] | H2O2 production, direction of effect [6] | Percent of necrosis in treated vs control cells [9] | SOD activity [10] | concentration at which toxicity was observed [5] | TBARS level with respect to control [7] | GPx activity [11] | morphological changes / cell density [12] | other results
CC1(C)[C@H](C(=O)O[C@H](C#N)c2cccc(Oc3ccccc3)c2)[C@@H]1/C=C(\Cl)C(F)(F)F (racemic) [LCT, lambda-cyhalothrin] | greatest impact | increase | decrease of membrane permeability | significant increase | 25 µM | 1 µM | 1 µM | 100 µM | 100 µM | increased its activity | 1 µM | – | – | – | – | – | – | – | –
CC1(C)[C@H](C(=O)O[C@H](C#N)c2cccc(Oc3ccccc3)c2)[C@@H]1C=C(Br)Br [DTM, deltamethrin] | – | increase | decrease of membrane permeability | significant increase | 10 µM | 8 µM | 8 µM | 25 µM | 100 µM | increased its activity | 1 µM | strongest effect | 2.7 | – | – | – | – | – | –
COP(=S)(OC)Oc1ccc([N+](=O)[O-])c(C)c1 [FNT, fenitrothion] | – | – | increase of the apparent permeability | net decrease | 10 µM | – | 5 µM | 25 µM | 25 µM | decreased ALP activity | 5 µM | strongest effect | 4.4 | increase | 1 µM | 167.66% | increase | reduction of cell density | –
N#Cc1nn(-c2c(Cl)cc(C(F)(F)F)cc2Cl)c(N)c1[S+]([O-])C(F)(F)F (stereo not shown) [FPN, fipronil] | reduced level; also recorded: greatest impact | – | – | failed to produce a clear and noticeable change | – | 5 µM | 5 µM | 100 µM | 25 µM | decreased ALP activity | 10 µM | strongest effect | 3.2 | – | – | 192.45% | increase | reduction of cell density | EC50 ([5]; Caco-2 cells, 10 days exposure, 0.1-100 μM, mean ± SEM): 18.1 ± 0.5 µM; apoptotic cells ([9]; vs control): huge increased; percentage of necrotic cells ([9]; vs control): increased to a lesser extent
O=C(NC(=O)c1c(F)cccc1F)Nc1cc(Cl)c(F)c(Cl)c1F [TBZ, teflubenzuron] | – | no change | increase of the apparent permeability | net decrease | 5 µM | – | 5 µM | 100 µM | 25 µM | increased its activity | 5 µM | – | 3.8 | no change | 5 µM | – | no change | – | –
